Data as given in ChEMBL document CHEMBL1142454, “Synthesis and evaluation of novel 4-amino-4,6-androstadiene-3,17-dione: an analog of formestane” (2008).

Assays:
Parameters in all cases: scale not given: the % may be the effect or the level left
DU-145 = assay: Antitumor activity against human DU145 cells assessed as reduction of cell growth at 10 uM after 48 hrs by SRB assay; assay type: functional
In short: (§1)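 NCI 60-cell-line primary screen, single dose 10^-5 M (final). Cells grown in RPMI 1640 with 5% FBS and 2 mM L-glutamine, seeded at 5000–40,000 cells/well and preincubated 24 h at 37 °C, 5% CO2. Compound is dissolved in DMSO, diluted in medium with gentamicin, and exposed 48 h. Cells are fixed with 10% TCA (final) and stained with 0.4% SRB; absorbance is read at 515 nm. Readout is growth percentage.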

BT-549 = assay: Antitumor activity against human BT-549 cells assessed as reduction of cell growth at 10 uM after 48 hrs by SRB assay; assay type: functional; in short: as §1
MOLT-4 = assay: Antitumor activity against human MOLT-4 cells assessed as reduction of cell growth at 10 uM after 48 hrs by SRB assay; assay type: functional; in short: as §1
MDA-MB-231 = assay: Antitumor activity against human MDA-MB-231/ATCC cells assessed as reduction of cell growth at 10 uM after 48 hrs by SRB assay; assay type: functional; in short: as §1
KM12 = assay: Antitumor activity against human KM12 cells assessed as reduction of cell growth at 10 uM after 48 hrs by SRB assay; assay type: functional; in short: as §1
IGROV-1 = assay: Antitumor activity against human IGROV1 cells assessed as reduction of cell growth at 10 uM after 48 hrs by SRB assay; assay type: functional; in short: as §1
COLO 205 = assay: Antitumor activity against human COLO205 cells assessed as reduction of cell growth at 10 uM after 48 hrs by SRB assay; assay type: functional; in short: as §1
OVCAR-8 = assay: Antitumor activity against human OVCAR8 cells assessed as reduction of cell growth at 10 uM after 48 hrs by SRB assay; assay type: functional; in short: as §1
[1] = Antitumor activity against human 786-O cells assessed as reduction of cell growth at 10 uM after 48 hrs by SRB assay; assay type: functional, 786-0; in short: as §1
M14 = assay: Antitumor activity against human M14 cells assessed as reduction of cell growth at 10 uM after 48 hrs by SRB assay; assay type: functional; in short: as §1
CAKI-1 = assay: Antitumor activity against human Caki-1 cells assessed as reduction of cell growth at 10 uM after 48 hrs by SRB assay; assay type: functional; in short: as §1
UACC-62 = assay: Antitumor activity against human UACC-62 cells assessed as reduction of cell growth at 10 uM after 48 hrs by SRB assay; assay type: functional
In short: (§2)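 NCI-60 one-dose primary screen at 10^-5 M final. Cells grown in RPMI 1640 with 5% FBS and 2 mM L-glutamine, plated at 5000–40,000 cells/well and preincubated 24 h at 37 °C, 5% CO2. Drug stocks in DMSO, diluted in medium with gentamicin. Exposure 48 h, then fixed in situ with TCA (10% final) for 60 min at 4 °C. Stained with 0.4% SRB in 1% acetic acid, bound dye solubilized in 10 mM trizma base, absorbance read at 515 nm. Reported as mean growth percent; negative values indicate cell kill.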

SK-MEL-5 = assay: Antitumor activity against human SK-MEL-5 cells assessed as reduction of cell growth at 10 uM after 48 hrs by SRB assay; assay type: functional; in short: as §1
NCI-H522 = assay: Antitumor activity against human NCI-H522 cells assessed as reduction of cell growth at 10 uM after 48 hrs by SRB assay; assay type: functional; in short: as §1
MCF7 [2] = assay: Antitumor activity against human MCF7 cells assessed as reduction of cell growth at 10 uM after 48 hrs by SRB assay; assay type: functional; in short: as §1
HT-29 = assay: Antitumor activity against human HT-29 cells assessed as reduction of cell growth at 10 uM after 48 hrs by SRB assay; assay type: functional; in short: as §1
U-251 = assay: Antitumor activity against human U251 cells assessed as reduction of cell growth at 10 uM after 48 hrs by SRB assay; assay type: functional; in short: as §2
Malme-3M = assay: Antitumor activity against human MALME-3M cells assessed as reduction of cell growth at 10 uM after 48 hrs by SRB assay; assay type: functional; in short: as §1
SF-268 = assay: Antitumor activity against human SF-268 cells assessed as reduction of cell growth at 10 uM after 48 hrs by SRB assay; assay type: functional; in short: as §1
ACHN = assay: Antitumor activity against human ACHN cells assessed as reduction of cell growth at 10 uM after 48 hrs by SRB assay; assay type: functional; in short: as §1
NCI-H322M = assay: Antitumor activity against human NCI-H322M cells assessed as reduction of cell growth at 10 uM after 48 hrs by SRB assay; assay type: functional; in short: as §1
HOP-62 = assay: Antitumor activity against human HOP-62 cells assessed as reduction of cell growth at 10 uM after 48 hrs by SRB assay; assay type: functional; in short: as §1
MCF7 [3] = assay: Antitumor activity against human doxorubicin-resistant MCF7 cells assessed as reduction of cell growth at 10 uM after 48 hrs by SRB assay; assay type: functional; in short: as §2
SNB-75 = assay: Antitumor activity against human SNB75 cells assessed as reduction of cell growth at 10 uM after 48 hrs by SRB assay; assay type: functional; in short: as §1
OVCAR-5 = assay: Antitumor activity against human OVCAR5 cells assessed as reduction of cell growth at 10 uM after 48 hrs by SRB assay; assay type: functional; in short: as §1
UO-31 = assay: Antitumor activity against human UO-31 cells assessed as reduction of cell growth at 10 uM after 48 hrs by SRB assay; assay type: functional; in short: as §2
SW-620 = assay: Antitumor activity against human SW620 cells assessed as reduction of cell growth at 10 uM after 48 hrs by SRB assay; assay type: functional; in short: as §2
CCRF-CEM = assay: Antitumor activity against human CCRF-CEM cells assessed as reduction of cell growth at 10 uM after 48 hrs by SRB assay; assay type: functional; in short: as §1
K562 = assay: Antitumor activity against human K-562 cells assessed as reduction of cell growth at 10 uM after 48 hrs by SRB assay; assay type: functional; in short: as §1
UACC-257 = assay: Antitumor activity against human UACC-257 cells assessed as reduction of cell growth at 10 uM after 48 hrs by SRB assay; assay type: functional; in short: as §2
HL-60(TB) = assay: Antitumor activity against human HL-60(TB) cells assessed as reduction of cell growth at 10 uM after 48 hrs by SRB assay; assay type: functional; in short: as §1
SR = assay: Antitumor activity against human SR cells assessed as reduction of cell growth at 10 uM after 48 hrs by SRB assay; assay type: functional; in short: as §2
[4] = Antitumor activity against human HCT 116 cells assessed as reduction of cell growth at 10 uM after 48 hrs by SRB assay; assay type: functional; in short: as §1
SK-OV-3 = assay: Antitumor activity against human SKOV3 cells assessed as reduction of cell growth at 10 uM after 48 hrs by SRB assay; assay type: functional; in short: as §1
EKVX = assay: Antitumor activity against human EKVX cells assessed as reduction of cell growth at 10 uM after 48 hrs by SRB assay; assay type: functional; in short: as §1
TK-10 = assay: Antitumor activity against human TK-10 cells assessed as reduction of cell growth at 10 uM after 48 hrs by SRB assay; assay type: functional; in short: as §2
A498 = assay: Antitumor activity against human A-498 cells assessed as reduction of cell growth at 10 uM after 48 hrs by SRB assay; assay type: functional; in short: as §1
PC-3 = assay: Antitumor activity against human PC-3 cells assessed as reduction of cell growth at 10 uM after 48 hrs by SRB assay; assay type: functional; in short: as §1

SMILES | Activity (DU-145) | Activity (BT-549) | Activity (MOLT-4) | Activity (MDA-MB-231) | Activity (KM12) | Activity (IGROV-1) | Activity (COLO 205) | Activity (OVCAR-8) | Activity [1] | Activity (M14) | Activity (CAKI-1) | Activity (UACC-62) | Activity (SK-MEL-5) | Activity (NCI-H522) | Activity (MCF7 [2]) | Activity (HT-29) | Activity (Malme-3M) | Activity (SF-268) | Activity (ACHN) | Activity (NCI-H322M) | further results
C[C@]12CC[C@H]3[C@@H](CCC4=CC(=O)CC[C@@]43CF)[C@@H]1CCC2=O | 116.2% | 97.23% | 106.1% | 117.71% | 117.01% | 62.42% | 134.97% | 94.26% | 105.6% | 102.8% | 111% | 114.6% | 108.7% | 87.35% | 130.43% | 116.4% | 94.17% | 109.8% | 119.9% | 101.55% | Activity (U-251): 111.4%; Activity (HOP-62): 123.96%; Activity (MCF7 [3]): 107.98%; Activity (SNB-75): 90.07%; Activity (OVCAR-5): 118.37%; Activity (UO-31): 87.76%; Activity (SW-620): 125.89%; Activity (CCRF-CEM): 88.21%; Activity (K562): 93.48%; Activity (UACC-257): 97.04%; Activity (HL-60(TB)): 112.8%; Activity (SR): 118.7%; Activity [4]: 110.19%; Activity (SK-OV-3): 120.5%; Activity (EKVX): 94.85%; Activity (TK-10): 114.8%; Activity (A498): 111.1%
C[C@]12CCC(=O)C(N)=C1C=C[C@@H]1[C@@H]2CC[C@]2(C)C(=O)CC[C@@H]12.Cl | 62.36% | 82.63% | 57.2% | 100.87% | 39.52% | 49.46% | 121.26% | 44.03% | 89.28% | 79.51% | 84.08% | 81.02% | 69.71% | 76.59% | -15.97% | 51.17% | 70.81% | 89.03% | 88.16% | 88.38% | Activity (U-251): 54.19%; Activity (PC-3): 46.51%; Activity (HOP-62): 111.88%; Activity (MCF7 [3]): 68.71%; Activity (SNB-75): 94.19%; Activity (OVCAR-5): 107.69%; Activity (UO-31): 64.59%; Activity (SW-620): 15.36%; Activity (CCRF-CEM): 6.62%; Activity (K562): -26.94%; Activity (UACC-257): 86.69%; Activity (HL-60(TB)): 52.53%; Activity [4]: 6.15%; Activity (SK-OV-3): 120.27%; Activity (EKVX): 97.99%; Activity (TK-10): 85.59%; Activity (A498): 99.19%
CCOC1=C2CC[C@@H]3[C@H](CC[C@]4(C)C(=O)CC[C@@H]34)[C@@]2(C)CCC1=O | 123.2% | 93.87% | 98.59% | 106.73% | 123.89% | 85.75% | 132.65% | 98.96% | 103.4% | 103.8% | 115.2% | 90.78% | 99.39% | 91% | 108.56% | 98.16% | 87.47% | 128.3% | 105.1% | 95.97% | Activity (PC-3): 96.5%; Activity (HOP-62): 103.52%; Activity (MCF7 [3]): 97.45%; Activity (SNB-75): 79.71%; Activity (OVCAR-5): 101.66%; Activity (UO-31): 85.82%; Activity (SW-620): 120.57%; Activity (CCRF-CEM): 91.63%; Activity (K562): 94.09%; Activity (UACC-257): 117.1%; Activity (HL-60(TB)): 112.2%; Activity (SR): 104.9%; Activity [4]: 103.2%; Activity (SK-OV-3): 111.3%; Activity (EKVX): 111.14%; Activity (TK-10): 100.6%; Activity (A498): 105.6%
